The nature of assay [1]: inhibitors of TNFa-induced NFkB p65 translocation, primary screen, imaging, HUVEC, MLSMR starter and 10KST1 sets (AID 438;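 active = inhibition above 20% together with a positive visual image hit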;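 note: compound added about 3h40 before a 20 min TNFalpha stimulation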;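 for inhibition: signal is the nuclear over cytoplasmic p65 intensity ratio per well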). The following applies: HUVEC TNFa-induced p65 nuclear translocation; cell count: measured here: nuclei count (cytotoxicity indicator), at 2.08 µM; inhibition: at 2 µM, stronger effect = higher value, 0% TNFa-plus-vehicle, 100% no-TNFa wells.
A short description of assay [2]: endothelial E-selectin expression blockers – imaging, HUVEC, immunofluorescence, MLSMR starter and 10KST1 sets, primary screen (AID 487;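 active = visually confirmed hit in the image check and inhibition above 20%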;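 for inhibition: signal is fraction of cell area covered by stained E-selectin grains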;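 for nuclei count: 100% = median nuclei count of all wells on the same plate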). The conditions noted are these: HUVEC TNFalpha-induced E-selectin immunofluorescence imaging, at 2 µM; inhibition: stronger effect = higher value; nuclei count: measured here: cell number, toxicity.
Assay [3] in a line: Primary imaging screen for DUSP6 inhibitors that restore phospho-Erk in transfected HeLa cells, chemical complementation (AID 609;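 active = compounds giving at least 50% inhibition in the cell-based MKP-3 phosphatase rescue imaging test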;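 for inhibition: phospho-Erk level distribution per well compared with pooled transfected vehicle control wells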). The conditions noted are these: HeLa MKP-3 transfected, phospho-Erk imaging KS statistic, at 10 µM, cells stimulated with TPA for 15 min.
In assay [4] the target is Dual specificity protein phosphatase 6 (Homo sapiens) (UniProt Q16828). The description is as above. The following applies: HeLa MKP-3 transfected, phospho-Erk imaging KS statistic; at 10 µM; stronger effect = higher value; cells stimulated with TPA for 15 min.
Dual specificity protein phosphatase 6 (Homo sapiens), sequence (Q16828 whole entry, looked up): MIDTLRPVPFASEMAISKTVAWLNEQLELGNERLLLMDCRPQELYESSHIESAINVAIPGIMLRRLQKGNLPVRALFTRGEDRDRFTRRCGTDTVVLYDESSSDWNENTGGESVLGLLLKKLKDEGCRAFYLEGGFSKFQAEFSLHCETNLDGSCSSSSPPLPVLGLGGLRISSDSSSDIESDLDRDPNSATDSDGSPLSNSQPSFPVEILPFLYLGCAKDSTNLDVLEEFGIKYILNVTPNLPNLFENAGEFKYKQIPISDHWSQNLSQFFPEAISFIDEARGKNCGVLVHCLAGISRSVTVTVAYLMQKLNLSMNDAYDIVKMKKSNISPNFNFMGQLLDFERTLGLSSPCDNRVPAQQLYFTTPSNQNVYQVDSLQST
The target in assay [5] is Voltage-gated potassium channel subunit beta-2 (Rattus norvegicus) (UniProt P62483). In words: inhibitors of rat Kvbeta2 reductase activity – biochemical, NADPH fluorescence, primary screen (AID 622;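 active = fluorescence slope higher than the sample average by over 3 SD, cut at about -0.22 in these data, passing the limit was not always enough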;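 note: slope of raw intensity against log time taken from 70 to 1610 s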). The conditions noted are these: recombinant KvBeta, 4-cyanobenzaldehyde reduction, at 10 µM, stronger effect = higher value.
Voltage-gated potassium channel subunit beta-2 (Rattus norvegicus), sequence (P62483 whole entry, looked up): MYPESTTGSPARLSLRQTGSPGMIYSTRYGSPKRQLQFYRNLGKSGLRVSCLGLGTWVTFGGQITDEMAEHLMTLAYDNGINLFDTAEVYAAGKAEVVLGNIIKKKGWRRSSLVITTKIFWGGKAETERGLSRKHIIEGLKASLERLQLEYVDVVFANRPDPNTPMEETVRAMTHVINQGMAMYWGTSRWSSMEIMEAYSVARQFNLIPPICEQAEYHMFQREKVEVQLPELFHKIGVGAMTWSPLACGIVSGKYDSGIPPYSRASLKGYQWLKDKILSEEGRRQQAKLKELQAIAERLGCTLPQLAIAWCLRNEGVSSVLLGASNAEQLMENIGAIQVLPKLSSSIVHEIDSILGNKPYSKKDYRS
For assay [6] the target is unchanged. Put plainly: enhancers of rat Kvbeta2 NADPH turnover – biochemical, NADPH fluorescence, primary screen (AID 623).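 Note: fluorescence intensity change per second fitted from 20 to 320 s.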 The following applies: Recombinant KvBeta, NADPH fluorescence decrease slope, 10 min; at 10 µM; stronger effect = lower value.
Assay [7] concerns the target Muscarinic acetylcholine receptor M4 (Homo sapiens) (UniProt P08173). In words: M4-linked GIRK flux change, two-sided – cell-based, HEK293 M4/GIRK, thallium flux, BTC-AM, M4 allosteric agonist project, primary screen (AID 625;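 active = fluorescence slope after compound addition differing from the mean of all tested samples at 99.7% confidence, mostly higher but some lower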;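 note: thallium influx through GIRK channels coupled to M4 in HEK293 cells with BTC-AM dye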). The conditions noted are these: at 10 µM, actives lie on both sides. A digest of the protocol:
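Material: HEK293 cells with M4 receptor and GIRK channels; Times: cells overnight at 37 °C, BTC-AM loading 1 h, reads 2 min total; Technique: kinetic BTC-AM fluorescence sampled at 1 Hz, 10 s pre-addition baseline; Read-out basis: slope over 15–24 s of trace normalized to starting intensity; Controls: carbachol positive, DMSO negative.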

Assay [8] in a line: inhibitors of larval lipid processing in zebrafish, primary screen, whole organism, PED6 fluorescence, gall bladder and intestine (AID 686;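 active = a full or partial loss of lipid-probe fluorescence in the fish gall bladder, intestine or both, judged by eye; inactive = no fluorescence loss, or compound toxic to the fish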;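 note: larvae 5 to 7 days old with five fish per well; signal comes from phospholipase A2 cleavage of quenched PED6 carried via bile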). The conditions noted are these: Zebrafish larvae PED6 lipid processing, fluorescence scoring; screened at 20 µM (by protocol). A digest of the protocol: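 Incubation: overnight exposure of larvae to compound plus PED6 / Test system: live zebrafish larvae aged 5-7 days, whole organism / Amount: 5 larvae per well / Read-out basis: visual per-well fluorescence inhibition score / Signal: visual fluorescence microscopy scoring of gall bladder, gut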

Assay [9] in a line: loss of swimming-algae plug formation – whole organism, Chlamydomonas reinhardtii, WT vs cilia-less mutant, absorbance, 96-well, primary screen (AID 463189;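 active = inhibition at or above 50% relative to wild type and mutant plate controls; inactive = inhibition below 50%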;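 note: 0% = wild type cc124 cells in DMSO and 100% = ciliumless bld1 mutant cells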). The following applies: Chlamydomonas reinhardtii gravitaxis, OD600 absorbance, 2 days; at 10 µM; stronger effect = higher value.
[10] abbreviates: measured here: cell density z-score.
Setting [11] is: measured here: nuclear c-Myc green intensity z-score.
[12] abbreviates: measured here: nuclear pErk red intensity z-score, stronger effect = higher value.

Molecules are shown by their SMILES. Active and inactive are the calls of the source.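 Rule for the calls, unless noted: active = NADPH fluorescence slope more negative than the mean of all samples by about 3 SD, 99.7% confidence; inactive = the rest.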

Muscarinic acetylcholine receptor M4 (Homo sapiens), sequence (P08173 whole entry, looked up): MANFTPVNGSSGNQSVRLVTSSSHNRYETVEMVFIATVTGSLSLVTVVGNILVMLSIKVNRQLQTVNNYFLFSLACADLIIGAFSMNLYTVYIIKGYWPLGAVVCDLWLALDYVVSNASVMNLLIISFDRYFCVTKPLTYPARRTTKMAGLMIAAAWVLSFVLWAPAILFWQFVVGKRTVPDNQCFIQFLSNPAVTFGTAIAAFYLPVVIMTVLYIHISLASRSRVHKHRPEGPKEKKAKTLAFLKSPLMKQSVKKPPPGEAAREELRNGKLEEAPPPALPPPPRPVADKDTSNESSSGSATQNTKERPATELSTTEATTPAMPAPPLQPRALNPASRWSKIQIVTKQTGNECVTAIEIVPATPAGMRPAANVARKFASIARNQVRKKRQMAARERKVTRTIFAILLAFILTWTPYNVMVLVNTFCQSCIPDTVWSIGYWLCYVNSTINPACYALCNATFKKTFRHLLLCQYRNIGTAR

`O=C1CC(NCc2ccncc2)C(=O)N1c1ccc(Cl)cc1` (centres undefined): the cell count in assay [1] was determined as 479. For the same molecule, the inhibition was 2.2% (inactive) in [1], -20.1% (inactive) in [2], 2.71% (inactive) in assay [4] and 25.9% (inactive) in assay [9]. In addition, in assay [2], the nuclei count was found to be 150%. Besides, the z-score in [3] (setting [10]) was 0.96; in assay [3] (setting [11]), -0.274; in assay [3] (setting [12]), -0.794. The fluorescence slope is -0.464 (inactive) in assay [5] and 0.00465 (inactive) in assay [7]. The NADPH fluorescence slope in [6] is -3.3e-05 (inactive). Also, the call in [8] was inactive.

Turning to `Cc1cc(C)n(CC2CC(=O)N(c3ccc(F)c(Cl)c3)C2=O)n1` (centres undefined), the cell count in assay [1] turned out to be 460. Also, the inhibition in assay [1] is -0.7% (inactive); in [2], -64.8% (inactive); in assay [4] it was -3.97% (inactive); in assay [9] it was -11.1% (inactive). Further, the nuclei count in [2] worked out at 111%. The z-score in [3] (setting [10]) was -0.992; in [3] (setting [11]), 0.731; in assay [3] (setting [12]), -1.56. The fluorescence slope in [5] is -0.314 (inactive); in [7], 0.00494 (inactive). In assay [6], the NADPH fluorescence slope is 1.8e-05 (inactive). In addition, in [8], the molecule was called inactive.

As to `CC1(C)Cc2c(C#N)c(OCC(=O)c3ccccc3)nc(-c3ccoc3)c2CO1`, the cell count in assay [1] was 547. In addition, the inhibition in assay [1] is -9.6% (inactive); in assay [2], 14.2% (inactive); in [4], -0.233% (inactive); in [9], 56.8% (active). Moreover, the nuclei count in assay [2] worked out at 98.1%. Moreover, the z-score in [3] (setting [10]) was 0.66; in [3] (setting [11]) it was -1.5; in assay [3] (setting [12]), -0.876. In addition, the fluorescence slope was -0.465 (inactive) in assay [5] and 0.00542 (inactive) in [7]. Also, the NADPH fluorescence slope in assay [6] is 2.6e-05 (inactive). Further, the molecule was classed as inactive in assay [8].

For `O=C(NCc1ccccc1)/C(=N\O)c1ccccc1`, the cell count in [1] is 517. Further, the inhibition in [1] is -5.4% (inactive); in [2] it was 3.5% (inactive); in assay [4] it was -1.98% (inactive); in [9] it was -1.95% (inactive). The molecule also showed a nuclei count in [2] of 157%. The figures for the z-score in assay [3] (setting [10]), in assay [3] (setting [11]) and in assay [3] (setting [12]) were 0.588, 0.215 and 0.627, respectively. Besides, the fluorescence slope was -0.382 (inactive) in assay [5] and 0.00503 (inactive) in [7]. For the same molecule, the NADPH fluorescence slope in [6] is -1.6e-05 (inactive). Moreover, the result in assay [8] was inactive.

For the molecule `Cc1ccc(Cn2ncc3c(N4CCN(Cc5ccc(Cl)cc5)CC4)ncnc32)cc1`, the cell count in assay [1] worked out at 549. Also, the inhibition in assay [1] is 22.5% (active); in assay [2] it was -21.2% (inactive); in assay [4], 5.95% (inactive); in assay [9] it was 60.8% (active). This molecule also had a nuclei count in assay [2] of 134%. The results for the z-score in [3] (setting [10]), in [3] (setting [11]) and in [3] (setting [12]) were -0.467, 0.343 and 1.03, respectively. Further, the fluorescence slope in [5] is -0.368 (inactive); in assay [7] it was 0.00938 (inactive). Also, the NADPH fluorescence slope in assay [6] was -6.6e-05 (inactive). Moreover, in [8], the result was inactive.

Turning to `COc1ccc(C2CC(c3ccc(C)cc3)Nc3nc(N)nn32)cc1` (centres undefined), in assay [1], the cell count was found to be 390. The inhibition in [1] is 2.2% (inactive); in assay [2] it was -104% (inactive); in assay [4], 9.82% (inactive); in assay [9], -10.9% (inactive). In [2], the nuclei count was 145%. The z-score in assay [3] (setting [10]) was -0.765; in assay [3] (setting [11]), 2.44; in assay [3] (setting [12]), -0.827. The fluorescence slope in assay [5] was -0.447 (inactive); in assay [7], 0.00548 (inactive). For the same molecule, the NADPH fluorescence slope in [6] is -7.3e-05 (inactive). Besides, the molecule was classed as inactive in assay [8].

For `CCOC(=O)C(O)(C1C(=O)CC(C)(C)CC1=O)C(F)(F)F` (centres undefined), the cell count in [1] is 681. Further, the inhibition was -12.6% (inactive) in assay [1], -174% (inactive) in assay [2], -9.53% (inactive) in [4] and 3.71% (inactive) in assay [9]. This molecule also returned a nuclei count in [2] of 160%. The z-score in assay [3] (setting [10]) was -0.979; in assay [3] (setting [11]), 0.326; in [3] (setting [12]) it was 3.57. In addition, the fluorescence slope in assay [5] is -0.44 (inactive); in assay [7] it was 0.00523 (inactive). Also, the NADPH fluorescence slope in assay [6] was -4.6e-05 (inactive). In [8], the molecule was classed as inactive.

Regarding `CCOc1ccc(C2C=C(c3ccccc3)Nc3ncnn32)cc1` (centres undefined), in assay [1], the cell count was determined as 531. Further, the inhibition in assay [1] was -1.1% (inactive); in [2], 58.8% (inactive); in assay [4] it was 11.9% (inactive); in assay [9] it was 22.6% (inactive). In addition, the nuclei count in assay [2] stood at 151%. Moreover, the values for the z-score in assay [3] (setting [10]), in [3] (setting [11]) and in [3] (setting [12]) were -0.603, 0.992 and -0.889, respectively. In addition, the fluorescence slope in assay [5] was -0.0438 (inactive); in assay [7], 0.00687 (inactive). Also, the NADPH fluorescence slope in assay [6] is -6.4e-06 (inactive). In assay [8], the molecule was classed as inactive.

In the case of `COc1cc(C(=O)Nc2ccc(O)cc2C(=O)O)ccc1OC(C)=O`, the cell count in assay [1] was 645. Also, the inhibition in [1] was 3.6% (inactive); in assay [2] it was 31.5% (inactive); in [4], 5.35% (inactive); in [9], 13.9% (inactive). Moreover, in assay [2], the nuclei count amounted to 95.3%. Moreover, the z-score in assay [3] (setting [10]) was -0.0173; in [3] (setting [11]) it was 0.715; in assay [3] (setting [12]), -0.436. Besides, the fluorescence slope in assay [5] is -0.547 (inactive); in assay [7] it was 0.00561 (inactive). Moreover, the NADPH fluorescence slope in [6] was -6.2e-05 (inactive). Besides, the result in [8] was inactive.

As for `CC1CCN(c2[nH]c(=S)c(C#N)c3c2CCCC3)CC1`, the cell count in [1] amounted to 383. Also, the inhibition in assay [1] was -5.9% (inactive); in assay [2], -5.3% (inactive); in assay [4] it was 1.42% (inactive); in [9], 19.3% (inactive). In assay [2], this molecule yielded a nuclei count of 140%. The z-score in [3] (setting [10]) is 0.378; in assay [3] (setting [11]), -0.606; in assay [3] (setting [12]), 1.46. For the same molecule, the fluorescence slope in assay [5] was -0.469 (inactive); in [7], 0.00501 (inactive). For the same molecule, in assay [6], the NADPH fluorescence slope was -0.000131 (inactive). In addition, in assay [8], the outcome was inactive.

On to `Cn1c(=O)[nH]c(=O)c2c1nc(N1CCN(c3cccc(Cl)c3)CC1)n2CCCc1ccccc1`, for which the cell count in assay [1] came to 620. Further, the inhibition was -6% (inactive) in [1], -19.3% (inactive) in [2], 24% (inactive) in assay [4] and -0.786% (inactive) in assay [9]. For the same molecule, the nuclei count in [2] stood at 104%. Moreover, the figures for the z-score in assay [3] (setting [10]), in [3] (setting [11]) and in assay [3] (setting [12]) were 0.751, -1.24 and -0.00216, respectively. In addition, the fluorescence slope is -0.442 (inactive) in assay [5] and 0.0083 (inactive) in [7]. In assay [6], the NADPH fluorescence slope is -6.2e-05 (inactive). In assay [8], the call was inactive.

For `Cn1c[n+](C)cc1/C=N/O`, the cell count in [1] is 710. In addition, the inhibition was -2% (inactive) in [1], -108% (inactive) in [2], 0.671% (inactive) in [4] and -4.46% (inactive) in assay [9]. The nuclei count in assay [2] amounted to 159%. Besides, the z-score in assay [3] (setting [10]) was -0.468; in assay [3] (setting [11]), 0.134; in [3] (setting [12]) it was -0.77. Besides, the fluorescence slope was -0.459 (inactive) in assay [5] and 0.00537 (inactive) in assay [7]. In addition, the NADPH fluorescence slope in assay [6] was -6.2e-05 (inactive). Moreover, in assay [8], the call was inactive.

For the molecule `O=C(O)C1CC(=O)n2c(nc3ccccc32)S1` (centres undefined), the cell count in [1] was determined as 608. For the same molecule, the inhibition in assay [1] was -4.4% (inactive); in assay [2], -24.7% (inactive); in [4], 3.49% (inactive); in [9], 8.06% (inactive). The nuclei count in [2] was found to be 119%. The z-score in assay [3] (setting [10]) is 0.706; in assay [3] (setting [11]), -1.47; in assay [3] (setting [12]), -0.562. For the same molecule, the results for the fluorescence slope in assay [5] and in [7] were -0.47 (inactive) and 0.00435 (inactive), respectively. The NADPH fluorescence slope in assay [6] was -6e-05 (inactive). Besides, the molecule was classed as inactive in assay [8].

The values above are taken from PubChem BioAssay.
